Only some compounds are listed: those with a hit (about 2.1% of all), similar ones and a draw of the others.
Runt-SMMHC FRET: inhibitors of human RUNX1 Runt domain binding to CBFb-SMMHC. Cerulean-Runt/Venus-CBFb-SMMHC FRET ratio 530/480, 1 h. inhibition, % at 20 µM. 220,000 compounds, 0.74% hits. AID 1434;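 active = mean inhibition across duplicate retests at 20 µM reaching about 50%, limit read from the data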;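 also: 0% = DMSO wells and 100% = wells with excess untagged CBFb-SMMHC; inhibitors lower the FRET ratio by blocking Runt binding to CBFb-SMMHC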
Target sequence (Q01196 whole entry, looked up, the tested form may be a part): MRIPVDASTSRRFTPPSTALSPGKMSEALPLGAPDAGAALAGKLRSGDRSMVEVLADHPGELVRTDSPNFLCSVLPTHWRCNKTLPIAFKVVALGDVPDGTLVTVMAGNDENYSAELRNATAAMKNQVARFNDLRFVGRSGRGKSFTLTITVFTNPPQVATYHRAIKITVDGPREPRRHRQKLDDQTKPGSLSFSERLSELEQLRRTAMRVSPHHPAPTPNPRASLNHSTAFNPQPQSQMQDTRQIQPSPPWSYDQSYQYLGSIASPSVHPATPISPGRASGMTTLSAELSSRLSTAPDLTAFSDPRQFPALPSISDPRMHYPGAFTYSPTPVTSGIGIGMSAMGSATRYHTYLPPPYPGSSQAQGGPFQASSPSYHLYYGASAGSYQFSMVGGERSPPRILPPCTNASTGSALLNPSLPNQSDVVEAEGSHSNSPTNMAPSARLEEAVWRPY
Target sequence (Q13951 whole entry, looked up, the tested form may be a part): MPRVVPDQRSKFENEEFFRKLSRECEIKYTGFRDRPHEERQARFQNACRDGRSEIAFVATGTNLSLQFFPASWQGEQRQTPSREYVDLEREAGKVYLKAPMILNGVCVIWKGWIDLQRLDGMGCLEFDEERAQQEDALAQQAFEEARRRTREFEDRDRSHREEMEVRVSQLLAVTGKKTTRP
Runt-CBFb FRET: inhibitors of human RUNX1 Runt domain binding to CBFb; inhibition, % at 20 µM; Cerulean-Runt/Venus-CBFb FRET ratio 530/480, 1 h; Q01196+Q13951; AID 1496; 220,000 compounds, 0.46% hits;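 active = inhibition over about 50% at 20 µM in the single-dose screen, limit read from the data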;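 also: 0% = DMSO wells and 100% = excess unlabeled CBFb competitor control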
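Doses: 20 µM compound in 1% DMSO | Material: Cerulean-labeled Runt domain protein | Amount: Each fluorescent fusion protein 100 nM | Schedule: Two 1 h room-temperature incubations shielded from light | Measured by: FRET fluorescence | Evaluation: Loss of energy transfer signal | Controls: Unlabeled CBFb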
RanGTP-Impb inh: disruptors of Ran-importin-beta complex formation – biochemical, FRET, CFP-Ran, YFP-importin-beta, homogeneous, primary screen. cell-free CFP-Ran/YFP-importin-beta FRET ratio. inhibition, % (test concentration not listed). 300,000 compounds, 1.1% hits;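 active = more than half of the replicate wells show a fall in the fluorescence ratio signal beyond about 16%, limit read from the data, passing the limit was not always enough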;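 also: 0% = DMSO wells and 100% = Ran loaded with GDP instead of GTP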
MEX-5 binding: C. elegans MEX-5 TCR-2 RNA binding activity; AID 1832; activity score (negative = inhibition of binding), % at 10 µM; 300,000 compounds, 0.38% hits; Q9XUB2; MEX-5/FITC-TCR2 RNA binding, fluorescence polarization; active compounds read low;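 active = inhibition past about -25% in most replicates, and total fluorescence under double the plate's negative control median, limit read from the data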;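 also: 0% = DMSO and -100% = 5 µM competing unlabeled TCR2 RNA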
proKLK7 act: activates the human kallikrein-7 zymogen; P49862; purified proKLK7, EDANS-DABCYL substrate fluorescence; 100% is mature enzyme control, 0% vehicle; activation, % at 7 µM; 370,000 compounds, 0.9% hits;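 active = activation above the mean of all tested compounds plus 3 SD, computed per campaign excluding outliers beyond control limits, cut at about 13% in these data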
proKLK7 act conf: proKLK7 activation, confirmation. shares compounds with proKLK7 act. purified proKLK7, EDANS-DABCYL substrate fluorescence; scaled: vehicle 0, mature enzyme 100. activation, % at 7 µM. 3,200 compounds, 68% hits;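 active = activation, as change over the incubation, above the mean of all tested compounds plus 3 SD, cut at about 13% in these data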
EDANS interfere: fluorescence interference counter-screen for KLK7 activators. EDANS-DABCYL substrate fluorescence interference, no enzyme, 4 h; solvent 0%, active enzyme control 100%. activation, % at 7 µM. shares compounds with proKLK7 act. 3,200 compounds, 80% hits;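 active = activation above the all-compound mean plus 3 SD, ignoring values outside control-based bounds, cut at about 4.8% in these data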;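 also: value is the 4 h activation minus the activation read at time zero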
EDANS interf: counter-screen for kallikrein-7 activators: EDANS-DABCYL interference, dose response | EC50, µM | 250 compounds, 20% hits | EDANS-DABCYL peptide fluorescence interference, no enzyme | AID 720493 | shares compounds with proKLK7 act;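 active = compounds that raise the fluorescence signal in this interference counterscreen, with EC50 at or below 10 µM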;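 also: intact quenched peptide substrate alone read at 355 nm excitation and 520 nm emission; signal is fluorescence gain from T0 to T4 after four hours at room temperature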
Numbers without * were called inactive.

O=c1cc(CN2CCOCC2)c2cc(Cl)c(O)cc2o1 was read as RanGTP-Impb inh 73*, MEX-5 binding -2, proKLK7 act 54*, proKLK7 act conf 63* and EDANS interfere 77*.
C=CCn1c(Sc2nnc(C)s2)nc2c1c(=O)[nH]c(=O)n2C was read as Runt-SMMHC FRET 3, Runt-CBFb FRET -2, RanGTP-Impb inh 5, MEX-5 binding 2 and proKLK7 act -1.
Screening CC(C)N(C(=O)[C@H]1C[C@H](CC(=O)NC(C)(C)C)C(=O)N2CCc3c([nH]c4cc(-c5ccco5)ccc34)[C@]12C)C(C)C returned proKLK7 act 20*, proKLK7 act conf 12 and EDANS interfere 20*.
For COc1ccccc1N1C(=O)c2ccccc2NC1C(OC)OC (centres undefined) the results were Runt-SMMHC FRET -3, Runt-CBFb FRET 0, RanGTP-Impb inh 9, MEX-5 binding 2 and proKLK7 act 3.
Screening CCCS(=O)(=O)NC(=O)C1(C)CCN(C(=O)c2cc(C)on2)C1 (centres undefined) returned proKLK7 act 0.
`COC(=O)N/N=C/c1ccc(-c2ccc(Cl)cc2Cl)o1` gave Runt-SMMHC FRET -2, Runt-CBFb FRET -2, RanGTP-Impb inh 4, MEX-5 binding -5 and proKLK7 act -4.
For COc1cc(C(O)c2nc(-c3cccc(C(C)C)c3)cs2)ccc1F (centres undefined) the results were proKLK7 act 0.
Screening CCN1C(=O)c2cccc3c(S(=O)(=O)NCCc4c[nH]c5ccccc45)ccc1c23 returned Runt-SMMHC FRET -7, Runt-CBFb FRET -2, RanGTP-Impb inh inconclusive, MEX-5 binding 0, proKLK7 act 15*, proKLK7 act conf 37* and EDANS interfere 55*.
`N#Cc1ccc(C23OCCN2CCn2c3c3ccccc3[n+]2[O-])cc1` (centres undefined) gave proKLK7 act 3.
Screening COc1cc(OC)cc(C(=O)NCC(=O)NCCN2C(=O)S/C(=C\c3ccc4c(c3)OCO4)C2=O)c1 returned proKLK7 act 0.
`Cc1cc(NC(=O)c2ccccc2Cl)ccc1NC(=O)c1ccccc1Cl` gave RanGTP-Impb inh 3, MEX-5 binding 0 and proKLK7 act -1.
Screening O=c1oc2c(CN3CCOCC3)c(O)ccc2c2c1CCC2 returned Runt-SMMHC FRET 54*, Runt-CBFb FRET 21, proKLK7 act 70*, proKLK7 act conf 68* and EDANS interfere 72*.
For CC[C@H](C)[C@H](NC(=O)CNC(=O)COc1cc2c(c3oc(=O)cc(C)c13)CCC(C)(C)O2)C(=O)O the results were RanGTP-Impb inh -2, MEX-5 binding 1, proKLK7 act 50*, proKLK7 act conf -1 and EDANS interfere -18.
`CSc1ccc(CN2CCC(N3CCC(C(=O)NC4CC4)CC3)CC2)cc1` gave proKLK7 act 0.
COCCCn1c(C(=O)N2CCOCC2)cc2c(=O)n3cccc(C)c3nc21 was read as RanGTP-Impb inh -1, MEX-5 binding 2, proKLK7 act 19*, proKLK7 act conf 17* and EDANS interfere 18*.
Screening CCc1nc2c(OCc3ccc(Cl)cc3)cccn2c1N(C)C(=O)c1ccncc1 returned proKLK7 act 0.
CCCc1cc(NCCCCO)n2c(nc3ccccc32)c1C#N was read as Runt-SMMHC FRET 54*, Runt-CBFb FRET 21, RanGTP-Impb inh 43*, MEX-5 binding 0, proKLK7 act 25*, proKLK7 act conf -20 and EDANS interfere -12.
Screening Cc1cc(=O)oc2c3c(cc(OCC(=O)NCCCn4ccnc4)c12)OC(C)(C)CC3 returned RanGTP-Impb inh 8, MEX-5 binding 5, proKLK7 act 29*, proKLK7 act conf 8 and EDANS interfere -8.
`COc1ccc(-c2cc(C(=O)N/N=C(\C)c3cccnc3)c3ccccc3n2)cc1` gave RanGTP-Impb inh -2, MEX-5 binding -2, proKLK7 act 37*, proKLK7 act conf -78 and EDANS interfere -71.
`C=CCn1c(=N)c(C(=O)NCCCOC)cc2c(=O)n3cc(C)ccc3nc21` gave Runt-SMMHC FRET 79*, Runt-CBFb FRET 10, RanGTP-Impb inh 2, MEX-5 binding -9, proKLK7 act 143*, proKLK7 act conf 58* and EDANS interfere 62*.
For CCN1CCN(Cc2c(O)ccc3c(C)cc(=O)oc23)CC1 the results were RanGTP-Impb inh 5, MEX-5 binding 0, proKLK7 act 44*, proKLK7 act conf 71* and EDANS interfere 73*.
For COCC(=O)Nc1nc(-c2ccc([N+](=O)[O-])cc2)cs1 the results were Runt-SMMHC FRET -37, Runt-CBFb FRET -13, RanGTP-Impb inh -13, MEX-5 binding -5, proKLK7 act 109*, proKLK7 act conf -2 and EDANS interfere -2.
Screening CCOC(=O)COc1ccc2nsnc2c1Cl returned Runt-SMMHC FRET 2, Runt-CBFb FRET -1, RanGTP-Impb inh 5, MEX-5 binding -2, proKLK7 act 38*, proKLK7 act conf 37* and EDANS interfere 41*.
Screening COc1ccc(OC)c(/C=N\NC(=O)c2c(C)nc3cc(C)ccn23)c1 returned RanGTP-Impb inh inconclusive, MEX-5 binding 1, proKLK7 act 16*, proKLK7 act conf 24*, EDANS interfere -10 and EDANS interf >70.
Screening COc1cccc2[nH]c3c(=O)[nH]cnc3c12 returned RanGTP-Impb inh 1, MEX-5 binding -1, proKLK7 act 13*, proKLK7 act conf 10 and EDANS interfere 14*.
CC(C)C(=O)Nc1ccccc1-c1nc2ccccc2[nH]c1=O was read as RanGTP-Impb inh -3, MEX-5 binding 2 and proKLK7 act -3.
For O=C(Nc1ncc2c(n1)-c1ccccc1OC2)c1ccc(F)cc1 the results were Runt-SMMHC FRET 0, Runt-CBFb FRET -1, RanGTP-Impb inh 0, MEX-5 binding 0, proKLK7 act 32*, proKLK7 act conf 15*, EDANS interfere 12* and EDANS interf inactive.
